“And” between values parts separate entries of the source, which are not always exact repeats. Identical values can stand only once. The source made the active and inactive calls. The rule behind the calls is not given here.
Key:
Rattus norvegicus [1] = assay: Hypotensive activity in conscious rat 24 hr after 5 mg/kg p.o. administration.; assay type: functional; conditions: route oral
Procedure, shortened: (§1)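 Restrained (towel-wrapped, to raise sympathetic tone) conscious female Sprague-Dawley rats with chronic indwelling aortic cannulas exteriorized at the nape; blood pressure recorded directly by transducer before and 4 and 24 h after oral dosing. Compound suspended in carboxymethylcellulose vehicle, 10 mL/kg; doses 50 to 0.05 mg/kg. Two rats averaged per time point; average change ≥5 mmHg taken as significant (p < 0.05).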

Rattus norvegicus [2] = assay: Hypotensive activity in conscious rat 4 hr after 5 mg/kg p.o. administration.; assay type: functional; conditions: route oral; procedure, shortened: as §1
Rattus norvegicus [3] = assay: Compound was tested for hypotensive activity by measuring the average change in mean arterial blood pressure in mmHg after 4 hr at 150 mg/Kg oral dosing of a conscious rat; assay type: functional, Artery
Rattus norvegicus [4] = assay: Compound was tested for hypotensive activity by measuring the average change in mean arterial blood pressure in mmHg after 24 hr at 150 mg/Kg oral dosing of a conscious rat; assay type: functional, Artery
Rattus norvegicus [5] = assay: Compound was tested for hypotensive activity by measuring the average change in mean arterial blood pressure in mmHg after 24 hr at 50 mg/Kg oral dosing of a conscious rat; assay type: functional, Artery; procedure, shortened: as §1
Rattus norvegicus [6] = assay: Compound was tested for hypotensive activity by measuring the average change in mean arterial blood pressure in mmHg after 4 hr at 50 mg/Kg oral dosing of a conscious rat; assay type: functional, Artery; procedure, shortened: as §1
Rattus norvegicus [7] = assay: Compound was tested for hypotensive activity by measuring the average change in mean arterial blood pressure in mmHg after 4 hr at 0.1 mg/Kg oral dosing of a conscious rat; assay type: functional, Artery; procedure, shortened: as §1
Rattus norvegicus [8] = assay: Compound was tested for hypotensive activity by measuring the average change in mean arterial blood pressure in mmHg after 24 hr at 0.1 mg/Kg oral dosing of a conscious rat; assay type: functional, Artery; procedure, shortened: as §1
Mus musculus [9] = species on record: Mus musculus; assay: Lowest dose of compound associated with unacceptable clinical signs.; assay type: functional
[10] = Acute toxicity was determined in mice; assay type: organism-based; conditions: mouse, in vivo
Mus musculus [11] = species on record: Mus musculus; assay: Lowest dose of compound associated with clinical signs.; assay type: functional
Rattus norvegicus [12] = assay: Compound was tested for hypotensive activity by measuring the average change in mean arterial blood pressure in mmHg after 24 hr at 0.5 mg/Kg oral dosing of a conscious rat; assay type: functional, Artery; procedure, shortened: as §1
Rattus norvegicus [13] = assay: Compound was tested for hypotensive activity by measuring the average change in mean arterial blood pressure in mmHg after 4 hr at 0.5 mg/Kg oral dosing of a conscious rat; assay type: functional, Artery; procedure, shortened: as §1
Rattus norvegicus [14] = assay: Compound was tested for hypotensive activity by measuring the average change in mean arterial blood pressure in mmHg after 24 hr at 1 mg/Kg oral dosing of a conscious rat; assay type: functional, Artery; procedure, shortened: as §1
Rattus norvegicus [15] = assay: Compound was tested for hypotensive activity by measuring the average change in mean arterial blood pressure in mmHg after 4 hr at 1 mg/Kg oral dosing of a conscious rat; assay type: functional, Artery; procedure, shortened: as §1
Rattus norvegicus [16] = assay: Compound was tested for hypotensive activity by measuring the average change in mean arterial blood pressure in mmHg after 24 hr at 10 mg/Kg oral dosing of a conscious rat; assay type: functional, Artery; procedure, shortened: as §1
Rattus norvegicus [17] = assay: Compound was tested for hypotensive activity by measuring the average change in mean arterial blood pressure in mmHg at 4 hr after at 50 mg/Kg oral dosing of a conscious rat; assay type: functional, Artery; procedure, shortened: as §1
Mus musculus [18] = species on record: Mus musculus; assay: Lowest dose of compound associated with clinical signs; assay type: functional
Rattus norvegicus [19] = assay: Compound was tested for hypotensive activity by measuring the average change in mean arterial blood pressure in mmHg at 3 mg/Kg oral dosing of a conscious rat; IA is Inactive; assay type: functional, organism-based; conditions: Artery; procedure, shortened: as §1
Rattus norvegicus [20] = assay: Compound was tested for hypotensive activity by measuring the average change in mean arterial blood pressure in mmHg after 4 hr at 10 mg/Kg oral dosing of a conscious rat; assay type: functional, Artery; procedure, shortened: as §1
Rattus norvegicus [21] = assay: Compound was tested for hypotensive activity by measuring the average change in mean arterial blood pressure in mmHg 24 hr after at 50 mg/Kg oral dosing of a conscious rat; assay type: functional, Artery; procedure, shortened: as §1
Mus musculus [22] = species on record: Mus musculus; assay: Lowest dose of compound associated with clinical signs; NA is Not Acceptable.; assay type: functional, organism-based

Row | Compound | Activity (Rattus norvegicus [1]) [mmHg] | Activity (Rattus norvegicus [2]) [mmHg] | Activity (Rattus norvegicus [5]) [mmHg] | Activity (Rattus norvegicus [6]) [mmHg] | Dose (Mus musculus [9]) [mg/kg] | LD50 [10] [mg/kg] | Activity (Rattus norvegicus [12]) [mmHg] | Activity (Rattus norvegicus [13]) [mmHg] | other results
1 | COc1ccc(S(=O)(=O)N2CCN(C(=O)c3ccc(Nc4ccnc5cc(C(F)(F)F)ccc45)cc3)CC2)cc1 | -3 | -6 |  |  |  |  |  |  | 
2 | COc1ccc(N2CCN(Cc3ccc(Nc4ccnc5cc(C(F)(F)F)ccc45)cc3)CC2)cc1 |  |  | -1 | 1 |  |  |  |  | Activity (Rattus norvegicus [3]): -5 mmHg; Activity (Rattus norvegicus [4]): -16 mmHg
3 | O=C(c1ccc(Nc2ccnc3cc(C(F)(F)F)ccc23)cc1)N1CC=C(c2ccc(Cl)cc2)CC1 | -16 | -7 |  |  | 316 | 1000 |  |  | Activity (Rattus norvegicus [7]): -3 mmHg; Activity (Rattus norvegicus [8]): -11 mmHg; Dose (Mus musculus [11]): <100 mg/kg
4 | COc1ccc(C2(O)CCN(C(=O)c3ccc(Nc4ccnc5cc(C(F)(F)F)ccc45)cc3)CC2)cc1 | -5 | -15 |  |  |  |  |  |  | 
5 | Cc1ccccc1N1CCN(S(=O)(=O)c2ccc(Nc3ccnc4cc(C(F)(F)F)ccc34)cc2)CC1 | -13 | -10 |  |  |  |  | 0 | -1 | 
6 | Cc1ccc(S(=O)(=O)N2CCN(C(=O)c3ccc(Nc4ccnc5cc(C(F)(F)F)ccc45)cc3)CC2)cc1 | -25 | -42 |  |  |  |  |  |  | 
7 | CS(=O)(=O)c1ccc(N2CCN(C(=O)c3ccc(Nc4ccnc5cc(C(F)(F)F)ccc45)cc3)CC2)cc1 | -16 | -10 |  |  | 1000 | 3160 | -5 | -7 | Dose (Mus musculus [11]): 316 mg/kg
8 | O=C(c1ccc(Nc2ccnc3cc(C(F)(F)F)ccc23)cc1)N1CCC(c2ccccc2)CC1 |  |  | -17 | -4 |  |  |  |  | 
9 | CSc1nccc(N2CCN(C(=O)c3ccc(Nc4ccnc5cc(C(F)(F)F)ccc45)cc3)CC2)n1 | -16 | -8 |  |  |  |  |  |  | 
10 | O=C(c1ccc(Nc2ccnc3cc(C(F)(F)F)ccc23)cc1)N1CCN(c2ccc(F)cc2)CC1 | -10 | -11 |  |  |  |  |  |  | Activity (Rattus norvegicus [14]): 1 mmHg; Activity (Rattus norvegicus [15]): -12 mmHg
11 | COc1cc(N2CCN(C(=O)c3ccc(Nc4ccnc5cc(C(F)(F)F)ccc45)cc3)CC2)nc(OC)n1 | -24 | -10 | -29 | -13 | <100 | > 3160 | -12 | -2 | Dose (Mus musculus [11]): <100 mg/kg
12 | O=C(c1ccc(Nc2ccnc3cc(C(F)(F)F)ccc23)cc1)N1CCN(c2[nH]cnc3ncnc2-3)CC1 |  |  | -3 | -4 |  |  |  |  | 
13 | O=C(c1ccc(Nc2ccnc3cc(C(F)(F)F)ccc23)cc1)N1CCN(S(=O)(=O)c2ccc(Cl)cc2)CC1 | -34 | -20 |  |  | >3160 | > 3160 | -15 | -13 | Dose (Mus musculus [11]): <100 mg/kg
14 | O=C(c1ccc(Nc2ccnc3cc(C(F)(F)F)ccc23)cc1)N1CCN(c2ccccn2)CC1 | -13 | -10 |  |  | 316 | 1400 | -2 | 2 | Dose (Mus musculus [11]): <100 mg/kg
15 | COc1ccc(C2=CCN(C(=O)c3ccc(Nc4ccnc5cc(C(F)(F)F)ccc45)cc3)CC2)cc1 | -2 | -6 |  |  |  |  |  |  | 
16 | COc1ccccc1N1CCN(S(=O)(=O)c2ccc(Nc3ccnc4cc(C(F)(F)F)ccc34)cc2)CC1 | -14 | -1 |  |  |  |  |  |  | 
17 | CN(C)S(=O)(=O)N1CCN(C(=O)c2ccc(Nc3ccnc4cc(C(F)(F)F)ccc34)cc2)CC1 | -6 | -18 |  |  | >3160 | > 3160 | -2 | -6 | Dose (Mus musculus [11]): 100 mg/kg
18 | COc1ccc(N2CCN(C(=O)c3ccc(Nc4ccnc5cc(C(F)(F)F)ccc45)cc3)CC2)cc1 |  |  | -18 | -19 |  |  |  |  | 
19 | Fc1ccc(N2CCN(Cc3ccc(Nc4ccnc5cc(C(F)(F)F)ccc45)cc3)CC2)cc1 |  |  | -18 | -4 |  |  |  |  | Activity (Rattus norvegicus [2]; 5 mg/kg): -7 mmHg and -9 mmHg
20 | Cc1cccc(C2=CCN(C(=O)c3ccc(Nc4ccnc5cc(C(F)(F)F)ccc45)cc3)CC2)c1 | -8 | -8 |  |  |  |  |  |  | 
21 | O=C(c1ccc(Nc2ccnc3cc(C(F)(F)F)ccc23)cc1)N1CCNCC1 |  |  |  |  | 1000 | 1780 |  |  | Activity (Rattus norvegicus [16]): -8 mmHg; Activity (Rattus norvegicus [17]): -15 mmHg; Dose (Mus musculus [18]): 100 mg/kg; Activity (Rattus norvegicus [19]): inactive; Activity (Rattus norvegicus [20]): -7 mmHg; Activity (Rattus norvegicus [21]): -22 mmHg
22 | COc1ccccc1N1CCN(C(=O)c2ccc(Nc3ccnc4cc(C(F)(F)F)ccc34)cc2)CC1 |  |  | -27 | -13 |  |  |  |  | 
23 | Cc1cc(N2CCN(C(=O)c3ccc(Nc4ccnc5cc(C(F)(F)F)ccc45)cc3)CC2)nc(N)n1 |  |  | -4 | -3 |  |  |  |  | 
24 | Cc1cccc(C2(O)CCN(C(=O)c3ccc(Nc4ccnc5cc(C(F)(F)F)ccc45)cc3)CC2)c1 | -4 | -10 |  |  |  |  | -1 | -4 | 
25 | O=C(c1ccc(Nc2ccnc3cc(C(F)(F)F)ccc23)cc1)N1CCN(c2ccccc2)CC1 |  |  | -13 | 4 |  |  |  |  | 
26 | O=C(c1ccc(Nc2ccnc3cc(C(F)(F)F)ccc23)cc1)N1CCC(O)(c2ccc(Cl)cc2)CC1 |  |  |  |  | <100 | 237 | -22 | -19 | DOSE (Mus musculus [22]): Not acceptable
